{"source": "paper PMC3701955", "about": "(Bioorganic & medicinal chemistry, 2012)", "key": {"OTR of the CNS": {"target": "T1, OTR of the CNS (Rattus norvegicus, UniProt P70536)", "T1 sequence (P70536 1-388)": "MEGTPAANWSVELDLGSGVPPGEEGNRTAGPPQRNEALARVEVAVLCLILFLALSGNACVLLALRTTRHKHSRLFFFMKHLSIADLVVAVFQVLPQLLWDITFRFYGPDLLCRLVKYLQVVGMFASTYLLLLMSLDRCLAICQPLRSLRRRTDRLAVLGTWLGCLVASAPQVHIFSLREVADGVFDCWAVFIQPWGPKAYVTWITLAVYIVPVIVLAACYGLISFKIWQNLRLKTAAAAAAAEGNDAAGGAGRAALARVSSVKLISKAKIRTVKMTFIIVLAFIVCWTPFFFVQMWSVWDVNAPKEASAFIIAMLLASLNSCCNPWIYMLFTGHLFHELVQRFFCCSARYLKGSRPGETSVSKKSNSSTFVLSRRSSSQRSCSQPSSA", "experiment": "PET imaging of the brain using a rat model", "format": "in vivo, Sprague–Dawley rats", "details": "rats, 90 min ([18F]3) or 45 min ([11C]4) scan"}, "[1]": {"format": "in vivo", "details": "female Sprague–Dawley rats, iv; for Biodistribution of radioactivity, Liver / Biodistribution of radioactivity in brain region, Amygdala / Biodistribution of radioactivity in brain region, Basal Hypothalamus / Biodistribution of radioactivity in brain region, Cerebellum / Biodistribution of radioactivity in brain region, Remaining Brain / Biodistribution of radioactivity, Blood / Biodistribution of radioactivity, Heart / Biodistribution of radioactivity, Kidney / Biodistribution of radioactivity, Lung / Biodistribution of radioactivity, Muscle / Biodistribution of radioactivity, Uterus / Biodistribution of radioactivity in brain region, Dorsal Striatum / Biodistribution of radioactivity, Brain: mean ± SD; for Biodistribution of radioactivity, Brain: total brain"}, "OTR and V1aR": {"tested_on": "OTR and V1aR", "experiment": "Receptor autoradiography with the radioligand on prairie vole brain slices", "format": "binding", "details": "70 pM radioligand", "method_in_brief": "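Prairie vole brains were cut at 20 μm from prefrontal cortex through nucleus accumbens and ventral pallidum, stored at −80 °C, and thawed. Sections were dipped in 0.1% paraformaldehyde/PBS pH 7.4 and rinsed in 50 mM Tris pH 7.4. They were incubated 1 h with 70 pM radioiodinated test compound without competitor, then washed in 50 mM Tris + 2% MgCl2 pH 7.4, air-dried, and exposed to film 72 h. Six animals per study.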"}, "human OTR": {"target": "T2, human OTR (Homo sapiens, UniProt P30559)", "T2 sequence (P30559 1-389)": "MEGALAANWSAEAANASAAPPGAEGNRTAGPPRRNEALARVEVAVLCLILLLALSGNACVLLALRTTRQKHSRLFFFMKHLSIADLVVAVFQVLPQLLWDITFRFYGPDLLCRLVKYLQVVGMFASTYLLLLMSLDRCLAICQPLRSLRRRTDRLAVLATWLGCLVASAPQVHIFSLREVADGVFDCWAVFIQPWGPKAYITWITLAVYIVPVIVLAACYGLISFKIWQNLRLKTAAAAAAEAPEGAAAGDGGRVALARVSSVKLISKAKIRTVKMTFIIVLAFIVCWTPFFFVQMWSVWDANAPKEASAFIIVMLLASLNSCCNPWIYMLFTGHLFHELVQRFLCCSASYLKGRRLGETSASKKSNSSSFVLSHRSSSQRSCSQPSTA", "format": "binding", "details": "human receptors"}}, "note": "Where two headings read alike, the source gives them in different places."}
{"molecule": "1-(4-(3,4-Dihydroquinolin-1(2H)-yl)piperidin-1-yl)-2-(2-(2-[^18F]fluoroethoxy)-4-((1-(methylsulfonyl)piperidin-4-yl)oxy)phenyl)ethanone [[^18F]3]", "values": [{"measurement": "viability for in vivo PET imaging of brain OTR", "setting": "OTR of the CNS", "value": "not viable for in vivo PET imaging of the OTR of the CNS"}, {"measurement": "in vivo stability of the radiolabel (thyroid / bone uptake over time)", "setting": "[1]", "value": "appeared to remain intact"}, {"measurement": "Biodistribution of radioactivity, Liver", "setting": "[1]; 15 min", "value": "1.81 ± 0.36", "unit": "%ID/g"}, {"measurement": "Biodistribution of radioactivity, Liver", "setting": "[1]; 30 min", "value": "1.41 ± 0.17", "unit": "%ID/g"}, {"measurement": "Biodistribution of radioactivity, Liver", "setting": "[1]; 60 min", "value": "0.98 ± 0.44", "unit": "%ID/g"}, {"measurement": "Biodistribution of radioactivity, Liver", "setting": "[1]; 120 min", "value": "1.18 ± 0.18", "unit": "%ID/g"}]}
{"molecule": "CS(=O)(=O)N1CCC(Oc2ccc(CC(=O)N3CCC(N4C(=O)CCc5ccccc54)CC3)c(OC/C=C/[125I])c2)CC1", "note": "[[^125I]1, (E)-1-(1-(2-(2-(3-[125I]Iodoallyloxy)-4-(1-(methylsulfonyl)piperidin-4-yloxy)phenyl)acetyl)piperidin-4-yl)-3,4-dihy droquinolin-2(1H)-one]", "values": [{"measurement": "autoradiographic binding to brain regions", "setting": "OTR and V1aR", "value": "bind to receptors in the NAcc and VP"}, {"measurement": "in vivo stability of the radiolabel (thyroid / bone uptake over time)", "setting": "[1]", "value": "broken down readily in vivo at the iodine position"}, {"measurement": "Biodistribution of radioactivity in brain region, Amygdala", "setting": "[1]; 15 min", "value": "0.09 ± 0.02", "unit": "%ID/g"}, {"measurement": "Biodistribution of radioactivity in brain region, Basal Hypothalamus", "setting": "[1]; 15 min", "value": "0.08 ± 0.01", "unit": "%ID/g"}, {"measurement": "Biodistribution of radioactivity in brain region, Cerebellum", "setting": "[1]; 15 min", "value": "0.08 ± 0.01", "unit": "%ID/g"}, {"measurement": "Biodistribution of radioactivity in brain region, Remaining Brain", "setting": "[1]; 15 min", "value": "0.07 ± 0.01", "unit": "%ID/g"}, {"measurement": "Biodistribution of radioactivity, Blood", "setting": "[1]; 15 min", "value": "0.58 ± 0.51", "unit": "%ID/g"}, {"measurement": "Biodistribution of radioactivity, Heart", "setting": "[1]; 15 min", "value": "0.82 ± 0.70", "unit": "%ID/g"}, {"measurement": "Biodistribution of radioactivity, Kidney", "setting": "[1]; 15 min", "value": "0.96 ± 0.84", "unit": "%ID/g"}, {"measurement": "Biodistribution of radioactivity, Liver", "setting": "[1]; 15 min", "value": "5.67 ± 5.08", "unit": "%ID/g"}, {"measurement": "Biodistribution of radioactivity, Lung", "setting": "[1]; 15 min", "value": "1.86 ± 1.60", "unit": "%ID/g"}, {"measurement": "Biodistribution of radioactivity, Muscle", "setting": "[1]; 15 min", "value": "0.28 ± 0.24", "unit": "%ID/g"}, {"measurement": "Biodistribution of radioactivity, Uterus", "setting": "[1]; 15 min", "value": "0.43 ± 0.38", "unit": "%ID/g"}, {"measurement": "Biodistribution of radioactivity in brain region, Amygdala", "setting": "[1]; 30 min", "value": "0.07 ± 0.03", "unit": "%ID/g"}, {"measurement": "Biodistribution of radioactivity in brain region, Basal Hypothalamus", "setting": "[1]; 30 min", "value": "0.06 ± 0.01", "unit": "%ID/g"}, {"measurement": "Biodistribution of radioactivity, Blood", "setting": "[1]; 30 min", "value": "0.58 ± 0.07", "unit": "%ID/g"}, {"measurement": "Biodistribution of radioactivity, Heart", "setting": "[1]; 30 min", "value": "0.61 ± 0.18", "unit": "%ID/g"}, {"measurement": "Biodistribution of radioactivity, Kidney", "setting": "[1]; 30 min", "value": "0.75 ± 0.07", "unit": "%ID/g"}, {"measurement": "Biodistribution of radioactivity, Liver", "setting": "[1]; 30 min", "value": "3.90 ± 0.15", "unit": "%ID/g"}, {"measurement": "Biodistribution of radioactivity, Lung", "setting": "[1]; 30 min", "value": "1.41 ± 0.72", "unit": "%ID/g"}, {"measurement": "Biodistribution of radioactivity, Muscle", "setting": "[1]; 30 min", "value": "0.26 ± 0.02", "unit": "%ID/g"}, {"measurement": "Biodistribution of radioactivity, Uterus", "setting": "[1]; 30 min", "value": "0.41 ± 0.07", "unit": "%ID/g"}, {"measurement": "Biodistribution of radioactivity in brain region, Amygdala", "setting": "[1]; 60 min", "value": "0.09 ± 0.02", "unit": "%ID/g"}, {"measurement": "Biodistribution of radioactivity in brain region, Basal Hypothalamus", "setting": "[1]; 60 min", "value": "0.06 ± 0.01", "unit": "%ID/g"}, {"measurement": "Biodistribution of radioactivity in brain region, Dorsal Striatum", "setting": "[1]; 60 min", "value": "0.04 ± 0.01", "unit": "%ID/g"}, {"measurement": "Biodistribution of radioactivity, Blood", "setting": "[1]; 60 min", "value": "0.55 ± 0.27", "unit": "%ID/g"}, {"measurement": "Biodistribution of radioactivity, Heart", "setting": "[1]; 60 min", "value": "0.54 ± 0.28", "unit": "%ID/g"}, {"measurement": "Biodistribution of radioactivity, Kidney", "setting": "[1]; 60 min", "value": "0.69 ± 0.30", "unit": "%ID/g"}, {"measurement": "Biodistribution of radioactivity, Liver", "setting": "[1]; 60 min", "value": "3.09 ± 1.34", "unit": "%ID/g"}, {"measurement": "Biodistribution of radioactivity, Lung", "setting": "[1]; 60 min", "value": "1.45 ± 1.04", "unit": "%ID/g"}, {"measurement": "Biodistribution of radioactivity, Muscle", "setting": "[1]; 60 min", "value": "0.23 ± 0.11", "unit": "%ID/g"}, {"measurement": "Biodistribution of radioactivity, Uterus", "setting": "[1]; 60 min", "value": "0.45 ± 0.23", "unit": "%ID/g"}, {"measurement": "Biodistribution of radioactivity, Brain", "setting": "[1]; 60 min", "value": "0.04 ± 0.02", "unit": "%ID/g"}, {"measurement": "Biodistribution of radioactivity in brain region, Amygdala", "setting": "[1]; 120 min", "value": "0.06 ± 0.01", "unit": "%ID/g"}, {"measurement": "Biodistribution of radioactivity in brain region, Cerebellum", "setting": "[1]; 120 min", "value": "0.03 ± 0.01", "unit": "%ID/g"}, {"measurement": "Biodistribution of radioactivity in brain region, Dorsal Striatum", "setting": "[1]; 120 min", "value": "0.03 ± 0.01", "unit": "%ID/g"}, {"measurement": "Biodistribution of radioactivity in brain region, Remaining Brain", "setting": "[1]; 120 min", "value": "0.03 ± 0.01", "unit": "%ID/g"}, {"measurement": "Biodistribution of radioactivity, Blood", "setting": "[1]; 120 min", "value": "0.38 ± 0.14", "unit": "%ID/g"}, {"measurement": "Biodistribution of radioactivity, Heart", "setting": "[1]; 120 min", "value": "0.38 ± 0.06", "unit": "%ID/g"}, {"measurement": "Biodistribution of radioactivity, Kidney", "setting": "[1]; 120 min", "value": "0.42 ± 0.10", "unit": "%ID/g"}, {"measurement": "Biodistribution of radioactivity, Liver", "setting": "[1]; 120 min", "value": "1.81 ± 0.30", "unit": "%ID/g"}, {"measurement": "Biodistribution of radioactivity, Muscle", "setting": "[1]; 120 min", "value": "0.14 ± 0.03", "unit": "%ID/g"}, {"measurement": "Biodistribution of radioactivity, Uterus", "setting": "[1]; 120 min", "value": "0.30 ± 0.10", "unit": "%ID/g"}, {"measurement": "Biodistribution of radioactivity, Brain", "setting": "[1]; 120 min", "value": "0.02 ± 0.01", "unit": "%ID/g"}]}
{"molecule": "CS(=O)(=O)N1CCC(Oc2ccc(CC(=O)N3CCC(N4C(=O)CCc5ccccc54)CC3)c(OC/C=C/I)c2)CC1", "note": "[Compound 1, (E)-1-(1-(2-(2-(3-Iodoallyloxy)-4-(1-(methylsulfonyl)piperidin-4-yloxy)phenyl)acetyl)piperidin-4-yl)-3,4-dihydroquinolin-2(1H)-one]", "values": [{"measurement": "potency for the human OTR over V1aR", "setting": "human OTR", "value": 79, "unit": "fold"}]}
